Drawing on ChEMBL document CHEMBL4257452, “A mini-library system to investigate non-essential residues of lipid-phosphatidylserine (PS) binding peptide-peptoid hybrid PPS1” (Medchemcomm, 2017), this text covers Activity for twelve compounds.

Structures are written as SMILES. The source made the active and inactive calls. The calls are words filed in the database; no cut-off is given here. Starred links: 1 amine or outer side, 2 acyl side, 3 side chain; linkers in the order of their positions; H or OH if unused. Positions of bridges follow the written chain, without caps; N, C: chain ends. Non-standard residues stand in square brackets, D forms with d. Residues, ends and D or L forms follow the SMILES beside them. Chains are numbered I, II in the order given. N(3,4-(MeO)2phenethyl)Gly = COc1ccc(CCNCC(=O)O)cc1OC; Gly(N-CH2CH2C6H4-4Cl) = O=C(O)CNCCc1ccc(Cl)cc1; Gly(N-piperonyl) = O=C(O)CNCc1ccc2c(c1)OCO2; Gly(Nα-4-Cl-benzyl) = O=C(O)CNCc1ccc(Cl)cc1; N(4-MeOBn)Gly = COc1ccc(CNCC(=O)O)cc1; X11 = Nc1ccc(CN(CC(=O)[*:2])[*:1])cc1; X3 = CC(c1ccccc1)N(CC(=O)[*:2])[*:1]; N(isopentyl)Gly = CC(C)CCNCC(=O)O; X10 = CCC(C)CN(CC(=O)[*:2])[*:1]; Gly(N-propargyl) = C#CCNCC(=O)O; X6 = CCC(C)N(CC(=O)[*:2])[*:1]; NcPrGly = O=C(O)CNC1CC1

The assay has as its system HCC4017. Nature of the assay: Cytotoxicity against human HCC4017 cells assessed as reduction in cell viability at 20 uM after 24 hrs by MTS assay. Type of assay: functional, cell-based. In outline: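 HCC4017 cells (RPMI, 5% FBS) and HBEC-3KT normal lung cells (KSFM with recombinant human EGF and bovine pituitary extract) were plated at 10 000 cells/well in triplicate and left to adhere overnight. They were exposed to 1 or 20 μM compound for 24 h. MTS reagent was then added for 2 h and absorbance read at 490 nm. Viability is % of untreated control wells.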
(Tetrazolium assays rely on reduction of a dye to a coloured formazan, in cell work by metabolically active cells.)
Turning to `COc1ccc(CN(CC(=O)N(CCc2ccc(OC)c(OC)c2)CC(=O)NC(CCCCN)C(=O)NC(CCCCN)C(=O)NC(CCSC)C(=O)NCCCCC(NC(=O)C(CCSC)NC(=O)C(CCCCN)NC(=O)C(CCCCN)NC(=O)CN(CCc2ccc(OC)c(OC)c2)C(=O)CN(Cc2ccc(OC)cc2)C(=O)CN(C(=O)CN(Cc2ccc3c(c2)OCO3)C(=O)CNC(C)c2ccccc2)C(C)c2ccccc2)C(N)=O)C(=O)CN(C(=O)CN(Cc2ccc3c(c2)OCO3)C(=O)CNC(C)c2ccccc2)C(C)c2ccccc2)cc1` (configuration not stated) (I: H-[X3][Gly(N-piperonyl)][X3][N(4-MeOBn)Gly][N(3,4-(MeO)2phenethyl)Gly]KKMK-NH2 / II: H-[X3][Gly(N-piperonyl)][X3][N(4-MeOBn)Gly][N(3,4-(MeO)2phenethyl)Gly]KKM; amide I:9-II:C; configuration not given here), the outcome was Active.
On to `COc1ccc(CN(CC(=O)N(CC(=O)NC(CCCCN)C(=O)NC(CCCCN)C(=O)NC(CCSC)C(=O)NCCCCC(NC(=O)C(CCSC)NC(=O)C(CCCCN)NC(=O)C(CCCCN)NC(=O)CN(Cc2ccc(Cl)cc2)C(=O)CN(Cc2ccc(OC)cc2)C(=O)CN(C(=O)CN(Cc2ccc3c(c2)OCO3)C(=O)CNC(C)c2ccccc2)C(C)c2ccccc2)C(N)=O)Cc2ccc(Cl)cc2)C(=O)CN(C(=O)CN(Cc2ccc3c(c2)OCO3)C(=O)CNC(C)c2ccccc2)C(C)c2ccccc2)cc1` (configuration not stated) (I: H-[X3][Gly(N-piperonyl)][X3][N(4-MeOBn)Gly][Gly(Nα-4-Cl-benzyl)]KKMK-NH2 / II: H-[X3][Gly(N-piperonyl)][X3][N(4-MeOBn)Gly][Gly(Nα-4-Cl-benzyl)]KKM; amide I:9-II:C; configuration not given here), for which the result was Active.
`CCC(C)CN(CC(=O)NC(CCCCN)C(=O)NC(CCCCN)C(=O)NC(CCSC)C(=O)NCCCCC(NC(=O)C(CCSC)NC(=O)C(CCCCN)NC(=O)C(CCCCN)NC(=O)CN(CC(C)CC)C(=O)CN(Cc1ccc(OC)cc1)C(=O)CN(C(=O)CN(Cc1ccc2c(c1)OCO2)C(=O)CNC(C)c1ccccc1)C(C)c1ccccc1)C(N)=O)C(=O)CN(Cc1ccc(OC)cc1)C(=O)CN(C(=O)CN(Cc1ccc2c(c1)OCO2)C(=O)CNC(C)c1ccccc1)C(C)c1ccccc1` (configuration not stated) (I: H-[X3][Gly(N-piperonyl)][X3][N(4-MeOBn)Gly][X10]KKMK-NH2 / II: H-[X3][Gly(N-piperonyl)][X3][N(4-MeOBn)Gly][X10]KKM; amide I:9-II:C; configuration not given here): the outcome was Active.
Turning to `COc1ccc(CN(CC(=O)NC(CC(=O)O)C(=O)NC(CCCCN)C(=O)NC(CCCCN)C(=O)NC(CCSC)C(=O)NCCCCC(NC(=O)C(CCSC)NC(=O)C(CCCCN)NC(=O)C(CCCCN)NC(=O)C(CC(=O)O)NC(=O)CN(Cc2ccc(OC)cc2)C(=O)CN(C(=O)CN(Cc2ccc3c(c2)OCO3)C(=O)CNC(C)c2ccccc2)C(C)c2ccccc2)C(N)=O)C(=O)CN(C(=O)CN(Cc2ccc3c(c2)OCO3)C(=O)CNC(C)c2ccccc2)C(C)c2ccccc2)cc1` (configuration not stated) (I: H-[X3][Gly(N-piperonyl)][X3][N(4-MeOBn)Gly]DKKMK-NH2 / II: H-[X3][Gly(N-piperonyl)][X3][N(4-MeOBn)Gly]DKKM; amide I:9-II:C; configuration not given here), the outcome was inactive.
In the case of `CCC(C)N(CC(=O)NC(CCCCN)C(=O)NC(CCCCN)C(=O)NC(CCSC)C(=O)NCCCCC(NC(=O)C(CCSC)NC(=O)C(CCCCN)NC(=O)C(CCCCN)NC(=O)CN(C(=O)CN(Cc1ccc(OC)cc1)C(=O)CN(C(=O)CN(Cc1ccc2c(c1)OCO2)C(=O)CNC(C)c1ccccc1)C(C)c1ccccc1)C(C)CC)C(N)=O)C(=O)CN(Cc1ccc(OC)cc1)C(=O)CN(C(=O)CN(Cc1ccc2c(c1)OCO2)C(=O)CNC(C)c1ccccc1)C(C)c1ccccc1` (configuration not stated) (I: H-[X3][Gly(N-piperonyl)][X3][N(4-MeOBn)Gly][X6]KKMK-NH2 / II: H-[X3][Gly(N-piperonyl)][X3][N(4-MeOBn)Gly][X6]KKM; amide I:9-II:C; configuration not given here), the result was Active.
For `COc1ccc(CN(CC(=O)N(CC(=O)NC(CCCCN)C(=O)NC(CCCCN)C(=O)NC(CCSC)C(=O)NCCCCC(NC(=O)C(CCSC)NC(=O)C(CCCCN)NC(=O)C(CCCCN)NC(=O)CN(Cc2ccc(N)cc2)C(=O)CN(Cc2ccc(OC)cc2)C(=O)CN(C(=O)CN(Cc2ccc3c(c2)OCO3)C(=O)CNC(C)c2ccccc2)C(C)c2ccccc2)C(N)=O)Cc2ccc(N)cc2)C(=O)CN(C(=O)CN(Cc2ccc3c(c2)OCO3)C(=O)CNC(C)c2ccccc2)C(C)c2ccccc2)cc1` (configuration not stated) (I: H-[X3][Gly(N-piperonyl)][X3][N(4-MeOBn)Gly][X11]KKMK-NH2 / II: H-[X3][Gly(N-piperonyl)][X3][N(4-MeOBn)Gly][X11]KKM; amide I:9-II:C; configuration not given here), the result was Active.
The same measure for `COc1ccc(CN(CC(=O)N(CCc2ccc(Cl)cc2)CC(=O)NC(CCCCN)C(=O)NC(CCCCN)C(=O)NC(CCSC)C(=O)NCCCCC(NC(=O)C(CCSC)NC(=O)C(CCCCN)NC(=O)C(CCCCN)NC(=O)CN(CCc2ccc(Cl)cc2)C(=O)CN(Cc2ccc(OC)cc2)C(=O)CN(C(=O)CN(Cc2ccc3c(c2)OCO3)C(=O)CNC(C)c2ccccc2)C(C)c2ccccc2)C(N)=O)C(=O)CN(C(=O)CN(Cc2ccc3c(c2)OCO3)C(=O)CNC(C)c2ccccc2)C(C)c2ccccc2)cc1` (configuration not stated) (I: H-[X3][Gly(N-piperonyl)][X3][N(4-MeOBn)Gly][Gly(N-CH2CH2C6H4-4Cl)]KKMK-NH2 / II: H-[X3][Gly(N-piperonyl)][X3][N(4-MeOBn)Gly][Gly(N-CH2CH2C6H4-4Cl)]KKM; amide I:9-II:C; configuration not given here): “Active”; for `C#CCN(CC(=O)NC(CCCCN)C(=O)NC(CCCCN)C(=O)NC(CCSC)C(=O)NCCCCC(NC(=O)C(CCSC)NC(=O)C(CCCCN)NC(=O)C(CCCCN)NC(=O)CN(CC#C)C(=O)CN(Cc1ccc(OC)cc1)C(=O)CN(C(=O)CN(Cc1ccc2c(c1)OCO2)C(=O)CNC(C)c1ccccc1)C(C)c1ccccc1)C(N)=O)C(=O)CN(Cc1ccc(OC)cc1)C(=O)CN(C(=O)CN(Cc1ccc2c(c1)OCO2)C(=O)CNC(C)c1ccccc1)C(C)c1ccccc1` (configuration not stated) (I: H-[X3][Gly(N-piperonyl)][X3][N(4-MeOBn)Gly][Gly(N-propargyl)]KKMK-NH2 / II: H-[X3][Gly(N-piperonyl)][X3][N(4-MeOBn)Gly][Gly(N-propargyl)]KKM; amide I:9-II:C; configuration not given here): “Active”.
As to `COc1ccc(CN(CC(=O)N(CCC(C)C)CC(=O)NC(CCCCN)C(=O)NC(CCCCN)C(=O)NC(CCSC)C(=O)NCCCCC(NC(=O)C(CCSC)NC(=O)C(CCCCN)NC(=O)C(CCCCN)NC(=O)CN(CCC(C)C)C(=O)CN(Cc2ccc(OC)cc2)C(=O)CN(C(=O)CN(Cc2ccc3c(c2)OCO3)C(=O)CNC(C)c2ccccc2)C(C)c2ccccc2)C(N)=O)C(=O)CN(C(=O)CN(Cc2ccc3c(c2)OCO3)C(=O)CNC(C)c2ccccc2)C(C)c2ccccc2)cc1` (configuration not stated) (I: H-[X3][Gly(N-piperonyl)][X3][N(4-MeOBn)Gly][N(isopentyl)Gly]KKMK-NH2 / II: H-[X3][Gly(N-piperonyl)][X3][N(4-MeOBn)Gly][N(isopentyl)Gly]KKM; amide I:9-II:C; configuration not given here), the outcome was Active.
Consider `COc1ccc(CN(CC(=O)NC(C)C(=O)NC(CCCCN)C(=O)NC(CCCCN)C(=O)NC(CCSC)C(=O)NCCCCC(NC(=O)C(CCSC)NC(=O)C(CCCCN)NC(=O)C(CCCCN)NC(=O)C(C)NC(=O)CN(Cc2ccc(OC)cc2)C(=O)CN(C(=O)CN(Cc2ccc3c(c2)OCO3)C(=O)CNC(C)c2ccccc2)C(C)c2ccccc2)C(N)=O)C(=O)CN(C(=O)CN(Cc2ccc3c(c2)OCO3)C(=O)CNC(C)c2ccccc2)C(C)c2ccccc2)cc1` (configuration not stated) (I: H-[X3][Gly(N-piperonyl)][X3][N(4-MeOBn)Gly]AKKMK-NH2 / II: H-[X3][Gly(N-piperonyl)][X3][N(4-MeOBn)Gly]AKKM; amide I:9-II:C; configuration not given here), for which the result was Active.
Consider `COc1ccc(CN(CC(=O)NC(CC(C)C)C(=O)NC(CCCCN)C(=O)NC(CCCCN)C(=O)NC(CCSC)C(=O)NCCCCC(NC(=O)C(CCSC)NC(=O)C(CCCCN)NC(=O)C(CCCCN)NC(=O)C(CC(C)C)NC(=O)CN(Cc2ccc(OC)cc2)C(=O)CN(C(=O)CN(Cc2ccc3c(c2)OCO3)C(=O)CNC(C)c2ccccc2)C(C)c2ccccc2)C(N)=O)C(=O)CN(C(=O)CN(Cc2ccc3c(c2)OCO3)C(=O)CNC(C)c2ccccc2)C(C)c2ccccc2)cc1` (configuration not stated) (I: H-[X3][Gly(N-piperonyl)][X3][N(4-MeOBn)Gly]LKKMK-NH2 / II: H-[X3][Gly(N-piperonyl)][X3][N(4-MeOBn)Gly]LKKM; amide I:9-II:C; configuration not given here), for which the outcome was Active.
In the case of `COc1ccc(CN(CC(=O)N(CC(=O)NC(CCCCN)C(=O)NC(CCCCN)C(=O)NC(CCSC)C(=O)NCCCCC(NC(=O)C(CCSC)NC(=O)C(CCCCN)NC(=O)C(CCCCN)NC(=O)CN(C(=O)CN(Cc2ccc(OC)cc2)C(=O)CN(C(=O)CN(Cc2ccc3c(c2)OCO3)C(=O)CNC(C)c2ccccc2)C(C)c2ccccc2)C2CC2)C(N)=O)C2CC2)C(=O)CN(C(=O)CN(Cc2ccc3c(c2)OCO3)C(=O)CNC(C)c2ccccc2)C(C)c2ccccc2)cc1` (configuration not stated) (I: H-[X3][Gly(N-piperonyl)][X3][N(4-MeOBn)Gly][NcPrGly]KKMK-NH2 / II: H-[X3][Gly(N-piperonyl)][X3][N(4-MeOBn)Gly][NcPrGly]KKM; amide I:9-II:C; configuration not given here), the outcome was Active.
